Published values pooled from the literature.
Compare with care: the assays were run in different laboratories.
Species: human

| Compound | matrix | route | dose | notes | quantity | result |
| --- | --- | --- | --- | --- | --- | --- |
| c1cnc2ccc(Nc3nc(NC4CC4)c4nc[nH]c4n3)cc2c1 | plasma | oral | 400 mg/m² | patients | CL/F | 115 L/h |
| CS(=O)(=O)CCC#N | plasma | oral | 300 mg | single dose, fasted | CL/F | 0.217 mL/min/kg |
| Cn1cc(-c2cnc3cnn(S(=O)(=O)c4cnc5ccc(-c6cnn(C)c6)cn45)c3c2)cn1 | plasma | oral | 300 mg | single dose, fasted, healthy volunteers | CL/F | 12.8 L/h |
| Cc1ccc(C(=O)N(CCCN)[C@@H](c2oc3cc(Cl)ccc3c(=O)c2Cc2ccccc2)C(C)C)cc1 | plasma | intravenous | 8 mg/m² | single dose, patients, infusion | clearance | 23.1 mL/min |
| CCNCCCNC/C=C\CNCCCNCC | plasma | intravenous | 50 mg | patients, infusion | clearance | 10500 mL/min |
| COc1cc(C(=O)NC2CCN(C)CC2)c(F)cc1Nc1ncc(C(F)(F)F)c(Oc2cccc3c2C(=O)N(C)C3)n1 | plasma | oral | 300 mg | multiple doses, once daily, patients | CL/F | 6.42 L/h |
| OC[C@H]1O[C@@H](c2ccc(Cl)c(Cc3ccc(O[C@H]4CCOC4)cc3)c2)[C@H](O)[C@@H](O)[C@@H]1O | plasma | oral |  | multiple doses, steady state | CL/F | 8.99 L/h |
| OC[C@H]1O[C@@H](c2ccc(Cl)c(Cc3ccc(O[C@H]4CCOC4)cc3)c2)[C@H](O)[C@@H](O)[C@@H]1O | urine | oral | 100 mg | single dose | renal clearance | 15 mL/min |
